HSF-1 act = increases HSF-1 driven luciferase reporter signal. actives 1.7% (n = 300,000). activation, % at 9 µM. NIH3T3-HGL HSF-1 luciferase reporter, MG132, 8 h; 100% = twice DMSO control signal. AID 504408;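 active = mean replicate activation of at least 50% with a set share of replicates each reaching 50%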
HSP90 refold inh = HSP90 refolding inhibition in rabbit reticulocyte lysate; luciferase refolding luminescence, 3 h; inhibition, % at 5.6 µM; actives 0.91% (n = 290,000); AID 1789;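 active = inhibition above the screen-wide mean plus 3 SD, computed separately per campaign, cut at about 16% in these data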;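 note: inhibitors lower the luminescence because luciferase stays unfolded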
core dimer inh = HCV core protein dimerization inhibition; TR-FRET GST/Flag-core106 dimerization, 1536-well; inhibition, % at 5 µM; AID 1899; actives 0.33% (n = 300,000);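 active = inhibition above the mean of all tested compounds plus 3 SD, set per screening campaign, cut at about 45% in these data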
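Assay system: tagged HCV core106 pair (GST and Flag); medium: KF-containing HEPES buffer, pH 7.45, DTT, CHAPS, BSA; also added: Eu donor and XL665 acceptor anti-tag antibodies; dosing: 5 µM single dose; timing: compound-protein-antibody incubation 4 h at 22.5 °C; signal: TR-FRET 671 and 617 nm emission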
HSF1 inh = HSF1 inhibition; AID 2098; actives 0.77% (n = 300,000); NIH3T3-HGL HSE-luciferase, MG132-induced, luminescence 8 h; hits give low values; activity change, negative = inhibition, % at 7.5 µM (by protocol);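 active = more than half of replicate wells show activity change below -50%, luminescence cut by over half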;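 note: luciferase reports HSF-1 transcriptional activity via heat shock element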
FID counter = displaces DNA intercalator in HCV helicase counter-screen; DNA fluorescent intercalator displacement, fluorescence; inhibition, % at 7.9 µM; actives 0.17% (n = 290,000); AID 1845; in the data active = inhibition above about 37%;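 note: higher means more ethidium bromide displaced from hairpin DNA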
HCV NS3 hel inh = blocks Hepatitis C virus NS3 helicase unwinding; actives 0.56% (n = 290,000); NS3 helicase DNA unwinding, Cy5 molecular beacon fluorescence; AID 1800; inhibition, % at 10.9 µM;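 active = inhibition above the mean of all tested compounds plus 3 SD, set per campaign, cut at about 35% in these data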
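Material: hepatitis C virus NS3 helicase domain fragment enzyme; measured by: Cy5 fluorescence, 0 and 60 min reads; control set: DMSO and thioflavine S; incubation: 60 min unwinding reaction at 25 °C after ATP addition; read-out basis: % inhibition from 60/0 min fluorescence ratio, DMSO 0%, thioflavine S 100%; repeats: singlicate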
HSP90 confirm = confirmation of HSP90 inhibitors | shares compounds with HSP90 refold inh | rabbit reticulocyte lysate, luciferase refolding luminescence, 3 h | inhibition, % at 5.9 µM | actives 64% (n = 2,300); in the data active = inhibition above about 18%
luciferase ctr = firefly luciferase inhibition, HSP90 counter-screen; shares compounds with HSP90 refold inh; purified native firefly luciferase, luminescence; inhibition, % at 5.9 µM; actives 48% (n = 2,300); AID 1847;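 active = inhibition above the mean inhibition of all tested sample wells plus 3 SD, cut at about 10% in these data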
Target sequence (P08659 whole entry, looked up): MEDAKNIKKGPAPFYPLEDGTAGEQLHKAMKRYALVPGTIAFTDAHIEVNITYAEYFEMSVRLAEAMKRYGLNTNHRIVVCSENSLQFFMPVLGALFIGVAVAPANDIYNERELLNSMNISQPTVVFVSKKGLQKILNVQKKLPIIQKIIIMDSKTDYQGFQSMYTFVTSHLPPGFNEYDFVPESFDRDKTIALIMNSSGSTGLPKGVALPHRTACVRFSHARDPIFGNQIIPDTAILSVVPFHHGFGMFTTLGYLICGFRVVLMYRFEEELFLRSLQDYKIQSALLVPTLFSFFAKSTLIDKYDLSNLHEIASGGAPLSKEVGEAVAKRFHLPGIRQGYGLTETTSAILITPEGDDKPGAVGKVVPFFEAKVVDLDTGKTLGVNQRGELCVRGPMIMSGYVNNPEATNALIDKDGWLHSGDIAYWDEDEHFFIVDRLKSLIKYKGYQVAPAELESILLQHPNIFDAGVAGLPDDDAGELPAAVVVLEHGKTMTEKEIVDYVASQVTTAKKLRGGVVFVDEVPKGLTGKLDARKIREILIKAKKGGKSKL
Hits are given with their value; – = inactive; ? = inconclusive; · = no result shown. Most compounds without a hit are left out; they make up all but 3.9% or so of the library.

SMILES | HSF-1 act | HSP90 refold inh | core dimer inh | HSF1 inh | FID counter | HCV NS3 hel inh | HSP90 confirm | luciferase ctr
Cc1nc(N2CCN(C(c3ccccc3)c3ccccc3)CC2)[nH]c(=O)c1C | – | – | · | – | – | – | · | ·
COCCNS(=O)(=O)c1cc(OC)c(Cl)cc1Cl | – | 17.5 | · | – | – | – | – | –
COc1ccc(N(CC(=O)Nc2cccc(C(=O)O)c2)S(=O)(=O)c2c(C)noc2C)cc1 | · | – | – | · | – | – | · | ·
Cc1cc(C(=O)N/N=C/c2ccc3ccccc3c2)n[nH]1 | · | 35.5 | · | · | – | – | – | –
O=C(OCC(F)(F)F)c1cccc(COc2ccc3ccccc3c2)c1 | – | 25.5 | – | -62.1 | – | – | 93.0 | 22.0
N#CC1=C2C=CC=CN2CC1=O | – | 20 | – | – | – | – | – | –
CCN(C(=O)c1cccs1)C1CCS(=O)(=O)C1 (stereo unspecified) | – | · | · | – | · | · | · | ·
NC(=O)c1nsc(C(=O)N(c2ccccc2)C(C(=O)NCc2ccc(F)cc2)c2ccc(O)cc2)c1N (stereo unspecified) | – | – | – | – | – | – | · | ·
COc1ccc(C2=NN(C(=O)c3ccc(Cl)c([N+](=O)[O-])c3)C(c3ccccc3)C2)cc1 (stereo unspecified) | ? | – | – | – | – | – | · | ·
Cc1ccccc1C(=O)Nc1ccc2c(c1)OCO2 | – | 22 | – | – | – | – | 36 | 15
Cc1ccc(CNS(=O)(=O)c2ccc(F)c(F)c2)n1C | – | – | – | – | – | – | · | ·
COC(=O)c1cc(C)nc2c1C(=O)C(=O)C=C2N1CCOCC1 | – | 44.7 | – | – | – | – | 91.1 | –
CC1CCCN(C(=O)CSc2nnc(-c3c[nH]c4ccccc34)o2)C1 (stereo unspecified) | – | 38 | – | – | – | – | – | –
COc1ccc(NC(=S)NNc2ccc(C(=O)O)cc2)cc1 | – | 21 | – | – | – | – | 42 | 38
Clc1ccc(CSc2nc3ccncc3[nH]2)cc1 | 55.9 | 26.8 | – | – | – | – | 64.0 | 44.9
CCOC(=O)/C(C#N)=C/c1c(Oc2cccc(C)c2)nc2ccccn2c1=O | – | 29 | – | – | – | – | – | –
O=C(N/N=C/C(Br)=C/c1ccccc1)C1CC1 | – | – | – | – | – | – | · | ·
CCc1nc(NCC2CCCN2CC)c2nnn(Cc3ccccc3F)c2n1 (stereo unspecified) | – | – | – | – | – | – | · | ·
COCCNC(=O)C(=O)NCCN1CCNCC1 | – | 34 | – | – | – | – | – | –
O=C(CNC(=O)c1ccc(Cl)cc1)OCC(=O)N1CCCC1 | – | 18.7 | – | – | – | – | – | –
O=C(Nc1ccccc1C(=O)NCc1cccnc1)c1cccc([N+](=O)[O-])c1 | – | – | – | – | – | – | · | ·
Cc1ccc(NC(=O)Nc2ccc3c(c2)nc(C)n3C)cc1 | – | – | – | – | – | – | · | ·
O=C(O)c1ccc2c(c1)-c1cc(C(=O)O)ccc1S2(=O)=O | – | – | – | – | – | – | · | ·
Oc1c(C=NCc2ccncc2)sc2ccccc12 | – | 21 | – | – | – | – | – | –
N=C1S/C(=C\c2ccc(-c3ccccc3C(=O)O)o2)C(=O)N1c1ccc2c(c1)OCO2 | – | – | · | – | – | – | · | ·
SMILES | HSF-1 act | HSP90 refold inh | core dimer inh | HSF1 inh | FID counter | HCV NS3 hel inh | HSP90 confirm | luciferase ctr
Cc1cc(C(=O)COC(=O)c2cccn2C)c(C)n1Cc1ccco1 | – | 40 | – | – | – | – | 66 | 66
CC(C)Cn1c(=O)c(C(=O)Nc2ccccc2S(N)(=O)=O)c(O)c2ccccc21 | – | – | – | – | – | – | · | ·
O=C(O)c1ccc(N/N=C/c2c[nH]c3ccccc23)cc1 | – | 82 | – | -78 | – | – | 89 | 86
CN(C)c1ccc(/C=C/C=C2/SC(=S)N(c3ccccc3)C2=O)cc1 | – | 34 | – | – | – | – | 21 | 12
O=C(CSC1=NS(=O)(=O)c2cc(F)ccc2N1)NCCc1ccccc1 | – | · | – | – | · | · | · | ·
CCOC(=O)C1CCN(Cc2cccc(OCc3ccccc3)c2)CC1 | – | – | – | – | – | – | · | ·
CCOC(=O)N1CCN(c2ccc(O)cc2)CC1 | – | – | – | – | – | – | · | ·
c1ccc(OCCOc2cccc3cccnc23)cc1 | – | – | – | – | – | – | · | ·
CC(C)CN1CCC(=O)N([C@H](CO)c2ccccc2)CC1 | – | – | – | – | – | – | · | ·
CC(=O)Nc1nc2c(s1)CCc1ccccc1-2 | – | – | – | – | – | – | · | ·
CC(Sc1nc(NC(C)(C)C)nc(N(C)C)n1)C(=O)Nc1ccccc1 (stereo unspecified) | – | – | – | – | – | – | · | ·
CC(C)(C)c1ccc(C(=O)c2c[nH]c(C(=O)O)c2)cc1 | – | 53 | – | – | – | – | 63 | –
CCc1nc2ccc(C(=O)O)cc2nc1CC | – | 75 | – | -69 | – | – | 63 | 51
O=C(CSc1nnnn1-c1cccc(O)c1)NC1CC1 | – | – | – | – | – | – | · | ·
CN(C)C(=O)CCc1nc(-c2ccc(C(C)(C)C)cc2)no1 | – | 20 | – | – | – | – | 27 | –
CCN(c1ccc(OC)cc1)S(=O)(=O)c1nnc(NC(=O)COc2ccc(F)cc2)s1 | – | – | – | – | – | – | · | ·
Cc1ccc2nc(-c3ccccc3)cn2c1 | – | 86 | – | – | – | – | 92 | 83
CC1(C)Cc2nc3sc4c(SCC(=O)O)ncnc4c3cc2CO1 | · | 19 | – | · | – | – | 31 | –
COc1ccc(/C=N/NC(=O)c2nn(-c3ccccc3)c(=O)c3c(N)scc23)cc1 | – | 20 | – | – | – | – | – | –
O=C(Nc1cccc(C(=O)O)c1)Nc1ccccc1Cl | – | 76.6 | – | – | – | – | 73.6 | 71.3
Cc1nonc1CN(C)C(=O)c1ccc(OC2CCN(C(=O)c3cccnc3)CC2)cc1 | – | – | – | – | – | – | · | ·
O=C(Nc1ccc(C(=O)N2CCCC2)cc1)c1cccc(C(F)(F)F)c1 | – | 20.8 | – | – | – | – | – | –
NC(=O)NC(=O)C(Nc1ccc(N2CCCCC2)cc1)c1ccccc1 (stereo unspecified) | – | 23.4 | – | – | – | – | – | –
O=C(NCCc1ccccc1)c1ccc2c(c1)OCO2 | – | 76 | – | – | – | – | 83 | 78
COc1ccccc1Nc1nnc(SCc2nnc(-c3cc(OC)c(OC)c(OC)c3)o2)s1 | – | – | – | – | – | – | · | ·
COc1ccc2c(c1)Cc1sc(NC(=O)c3ccccc3)nc1-2 | – | 17.7 | – | – | – | – | – | –
COc1ccc(C(=O)Nc2ccc3ccccc3c2)cc1 | – | 34 | – | – | – | – | 63 | 53

Screening results deposited in PubChem BioAssay by several laboratories.
